Laboratory results from ChEMBL document CHEMBL4376872, “Scaffold Hopping of Natural Product Evodiamine: Discovery of a Novel Antitumor Scaffold with Excellent Potency against Colon Cancer” (J Med Chem, 2020).
Calls of active or inactive are those of the source. The rule behind the calls is not given here.

What was measured:
[1] = tested on: HCT-116; assay: Induction of apoptosis in human HCT116 cells at 0.04 uM incubated for 24 hrs by annexin V-FITC and propidium iodide staining based flow cytometry (reference value: 0.86 %); assay type: functional
[2] = molecular target: N-lysine methyltransferase KMT5A (Homo sapiens) (UniProt Q9NQR1); assay: Inhibition of SET8 (unknown origin) using plate-coated histone as substrate at 5 uM incubated for 90 mins in presence of 10 uM SAM by AlphaScreen assay relative to control
N-lysine methyltransferase KMT5A (Homo sapiens), sequence (Q9NQR1 whole entry): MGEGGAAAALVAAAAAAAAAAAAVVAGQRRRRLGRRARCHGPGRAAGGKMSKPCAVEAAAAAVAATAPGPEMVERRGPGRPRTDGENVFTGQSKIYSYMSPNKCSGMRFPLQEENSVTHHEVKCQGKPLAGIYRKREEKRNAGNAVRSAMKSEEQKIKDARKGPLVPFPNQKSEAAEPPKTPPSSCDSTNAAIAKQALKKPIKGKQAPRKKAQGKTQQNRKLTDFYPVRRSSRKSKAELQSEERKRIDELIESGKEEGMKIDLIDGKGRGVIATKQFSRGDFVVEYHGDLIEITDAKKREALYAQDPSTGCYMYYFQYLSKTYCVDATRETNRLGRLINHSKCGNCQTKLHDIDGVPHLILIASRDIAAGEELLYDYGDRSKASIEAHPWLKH

[3] = tested on: HCT-116; assay: Cell cycle arrest in human HCT116 cells assessed as accumulation in G2 phase at 36 nM incubated for 24 hrs by propidium iodide staining based flow cytometry (reference value: 12.52 %); assay type: functional
[4] = Toxicity in mouse xenografted with human HCT116 cells assessed as reduction in body weight at 4 mg/kg, ip bid for 21 days administration starting from 10 days after tumor cell implantation measured every 2 or 4 days till the end of the treatment period; assay type: organism-based; settings: in vivo
In short: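 Nude mice bearing HCT116 xenografts were given intraperitoneal doses on 21 consecutive days, with n = 6 per group including an untreated control group. Body weight was recorded to assess toxicity. Data are mean ± SEM, compared with the control group by Student's t test.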

[5] = tested on: HCT-116; assay: Cell cycle arrest in human HCT116 cells assessed as accumulation in S phase at 12 nM incubated for 24 hrs by propidium iodide staining based flow cytometry (reference value: 42.31 %); assay type: functional
[6] = tested on: NCI-H446; assay: Antiproliferative activity against human NCI-H446 cells assessed as reduction in cell viability incubated for 72 hrs by CCK8 assay; assay type: functional, cell-based; settings: NCI-H446, 72 h
[7] = molecular target: 72 kDa type IV collagenase (Homo sapiens) (UniProt P08253); assay: Inhibition of MMP2 (unknown origin) using Mca-PLGLDpaAR as substrate at 5 uM preincubated with enzyme for 2 hrs followed by incubation with substrate for 15 mins by fluorescence based analysis relative to control
72 kDa type IV collagenase (Homo sapiens), sequence (P08253 110-660 limits assumed): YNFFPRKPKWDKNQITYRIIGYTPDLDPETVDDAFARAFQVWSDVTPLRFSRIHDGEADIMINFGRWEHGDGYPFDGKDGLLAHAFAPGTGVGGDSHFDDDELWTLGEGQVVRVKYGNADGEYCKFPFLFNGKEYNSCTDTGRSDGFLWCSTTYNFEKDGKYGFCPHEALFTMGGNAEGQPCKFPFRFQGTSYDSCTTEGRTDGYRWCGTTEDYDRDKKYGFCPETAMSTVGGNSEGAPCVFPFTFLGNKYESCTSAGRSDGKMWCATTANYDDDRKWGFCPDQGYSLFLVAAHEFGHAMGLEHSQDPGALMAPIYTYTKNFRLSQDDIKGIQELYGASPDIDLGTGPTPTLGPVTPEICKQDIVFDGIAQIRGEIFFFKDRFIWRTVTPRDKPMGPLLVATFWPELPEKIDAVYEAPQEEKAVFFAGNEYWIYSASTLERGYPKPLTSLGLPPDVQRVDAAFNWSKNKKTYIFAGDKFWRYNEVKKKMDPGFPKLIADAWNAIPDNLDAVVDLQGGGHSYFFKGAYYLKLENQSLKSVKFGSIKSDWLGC

[8] = tested on: HCT-116; assay: Cell cycle arrest in human HCT116 cells assessed as accumulation in G1 phase at 36 nM incubated for 24 hrs by propidium iodide staining based flow cytometry (reference value: 45.18 %); assay type: functional
[9] = molecular target: Poly [ADP-ribose] polymerase 2 (Homo sapiens) (UniProt Q9UGN5); assay: Inhibition of PARP2 (unknown origin) using biotin-NAD+, NAD+ and sIDNA as substrate at 5 uM incubated for 1 hr by ELISA relative to control
[10] = molecular target: Tyrosine-protein kinase ABL1 (Homo sapiens) (UniProt P00519); assay: Inhibition of Abl (unknown origin) using Abltide as substrate at 5 uM incubated for 40 mins in presence of 10 uM ATP by kiase-Glo luminescence assay relative to control
[11] = tested on: HCT-116; assay: Induction of apoptosis in human HCT116 cells at 1 uM incubated for 24 hrs by annexin V-FITC and propidium iodide staining based flow cytometry (reference value: 0.86 %); assay type: functional
[12] = molecular target: Histone-lysine N-methyltransferase EZH2 (Homo sapiens) (UniProt Q15910); assay: Inhibition of EZH2 (unknown origin) using plate-coated histone as substrate at 5 uM incubated for 90 mins in presence of 5 uM SAM by AlphaScreen assay relative to control
Histone-lysine N-methyltransferase EZH2 (Homo sapiens), sequence (Q15910 whole entry, looked up): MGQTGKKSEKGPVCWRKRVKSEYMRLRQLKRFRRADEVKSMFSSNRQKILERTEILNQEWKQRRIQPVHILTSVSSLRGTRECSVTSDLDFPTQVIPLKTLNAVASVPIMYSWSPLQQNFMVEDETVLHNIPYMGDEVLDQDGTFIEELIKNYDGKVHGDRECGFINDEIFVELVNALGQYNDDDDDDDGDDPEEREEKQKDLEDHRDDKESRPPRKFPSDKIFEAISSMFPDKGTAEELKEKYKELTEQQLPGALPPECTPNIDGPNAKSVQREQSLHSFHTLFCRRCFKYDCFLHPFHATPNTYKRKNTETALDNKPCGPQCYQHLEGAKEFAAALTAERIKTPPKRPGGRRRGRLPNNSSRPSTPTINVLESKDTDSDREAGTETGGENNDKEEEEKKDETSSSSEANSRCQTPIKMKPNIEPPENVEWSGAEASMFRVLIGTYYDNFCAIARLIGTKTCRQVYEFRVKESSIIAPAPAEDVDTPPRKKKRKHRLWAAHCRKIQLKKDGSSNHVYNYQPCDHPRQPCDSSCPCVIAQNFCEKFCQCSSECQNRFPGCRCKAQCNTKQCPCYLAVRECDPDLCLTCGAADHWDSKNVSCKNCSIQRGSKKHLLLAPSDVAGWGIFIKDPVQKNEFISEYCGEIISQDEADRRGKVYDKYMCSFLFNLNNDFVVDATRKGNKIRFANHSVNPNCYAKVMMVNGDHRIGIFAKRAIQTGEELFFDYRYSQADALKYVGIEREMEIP

[13] = tested on: MDA-MB-435; assay: Antiproliferative activity against human MDA-MB-435 cells assessed as reduction in cell viability incubated for 72 hrs by CCK8 assay; assay type: functional, cell-based; settings: MDA-MB-435, 72 h
[14] = molecular target: Lysine-specific demethylase 6B (Homo sapiens) (UniProt O15054); assay: Inhibition of JMJD3 (unknown origin) using biotinylated histone H3 peptide as substrate at 5 uM incubated for 60 mins by AlphaScreen assay relative to control
Lysine-specific demethylase 6B (Homo sapiens), sequence (O15054 whole entry): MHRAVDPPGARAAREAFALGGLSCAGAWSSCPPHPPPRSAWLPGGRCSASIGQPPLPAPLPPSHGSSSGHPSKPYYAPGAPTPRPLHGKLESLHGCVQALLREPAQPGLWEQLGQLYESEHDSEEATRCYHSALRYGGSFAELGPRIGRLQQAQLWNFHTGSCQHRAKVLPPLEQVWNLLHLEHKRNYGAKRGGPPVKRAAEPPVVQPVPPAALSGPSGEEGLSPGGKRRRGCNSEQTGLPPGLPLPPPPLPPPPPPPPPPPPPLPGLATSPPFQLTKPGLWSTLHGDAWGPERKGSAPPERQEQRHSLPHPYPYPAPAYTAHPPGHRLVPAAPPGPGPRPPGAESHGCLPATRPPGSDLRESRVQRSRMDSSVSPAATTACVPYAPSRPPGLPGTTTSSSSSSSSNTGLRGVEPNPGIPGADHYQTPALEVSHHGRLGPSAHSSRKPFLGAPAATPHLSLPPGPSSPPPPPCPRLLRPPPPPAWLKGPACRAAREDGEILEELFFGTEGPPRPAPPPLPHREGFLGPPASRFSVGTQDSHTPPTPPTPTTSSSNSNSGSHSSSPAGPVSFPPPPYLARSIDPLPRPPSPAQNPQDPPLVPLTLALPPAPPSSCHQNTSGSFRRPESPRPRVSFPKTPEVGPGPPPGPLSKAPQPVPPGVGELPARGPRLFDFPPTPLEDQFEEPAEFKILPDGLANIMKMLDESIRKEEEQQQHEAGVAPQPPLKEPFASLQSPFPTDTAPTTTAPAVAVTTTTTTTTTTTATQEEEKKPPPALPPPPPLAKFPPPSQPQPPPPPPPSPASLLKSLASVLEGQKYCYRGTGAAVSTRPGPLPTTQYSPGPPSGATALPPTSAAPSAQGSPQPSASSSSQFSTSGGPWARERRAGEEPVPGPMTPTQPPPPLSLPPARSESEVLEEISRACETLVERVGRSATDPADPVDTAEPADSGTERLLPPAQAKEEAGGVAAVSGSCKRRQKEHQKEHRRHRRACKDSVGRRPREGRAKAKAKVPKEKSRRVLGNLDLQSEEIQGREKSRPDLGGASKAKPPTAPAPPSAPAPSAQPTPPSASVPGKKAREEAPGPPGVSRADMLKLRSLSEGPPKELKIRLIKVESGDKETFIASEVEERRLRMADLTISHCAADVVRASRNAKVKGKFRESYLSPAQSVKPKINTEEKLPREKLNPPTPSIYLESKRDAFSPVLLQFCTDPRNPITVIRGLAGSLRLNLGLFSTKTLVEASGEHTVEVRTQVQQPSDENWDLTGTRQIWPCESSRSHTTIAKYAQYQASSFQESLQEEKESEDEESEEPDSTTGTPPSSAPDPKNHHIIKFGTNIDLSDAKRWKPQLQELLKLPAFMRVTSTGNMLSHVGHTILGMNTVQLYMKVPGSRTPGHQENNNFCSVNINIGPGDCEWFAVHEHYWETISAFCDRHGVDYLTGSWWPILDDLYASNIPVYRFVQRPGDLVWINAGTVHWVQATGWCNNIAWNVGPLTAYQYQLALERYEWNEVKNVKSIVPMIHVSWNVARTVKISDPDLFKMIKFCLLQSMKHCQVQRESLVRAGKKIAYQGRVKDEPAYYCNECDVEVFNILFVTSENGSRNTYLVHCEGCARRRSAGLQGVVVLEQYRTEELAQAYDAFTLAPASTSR

[15] = molecular target: T1, DNA topoisomerase 1 (Escherichia coli (strain K12)) (UniProt P06612); assay: Poison activity at Escherichia coli Top1 assessed as increase in […] band intensity at 12.5 to 100 uM using supercoiled pUC19 plasmid DNA as substrate incubated for 30 mins by agarose gel electrophoresis analysis
T1 sequence (whole entry): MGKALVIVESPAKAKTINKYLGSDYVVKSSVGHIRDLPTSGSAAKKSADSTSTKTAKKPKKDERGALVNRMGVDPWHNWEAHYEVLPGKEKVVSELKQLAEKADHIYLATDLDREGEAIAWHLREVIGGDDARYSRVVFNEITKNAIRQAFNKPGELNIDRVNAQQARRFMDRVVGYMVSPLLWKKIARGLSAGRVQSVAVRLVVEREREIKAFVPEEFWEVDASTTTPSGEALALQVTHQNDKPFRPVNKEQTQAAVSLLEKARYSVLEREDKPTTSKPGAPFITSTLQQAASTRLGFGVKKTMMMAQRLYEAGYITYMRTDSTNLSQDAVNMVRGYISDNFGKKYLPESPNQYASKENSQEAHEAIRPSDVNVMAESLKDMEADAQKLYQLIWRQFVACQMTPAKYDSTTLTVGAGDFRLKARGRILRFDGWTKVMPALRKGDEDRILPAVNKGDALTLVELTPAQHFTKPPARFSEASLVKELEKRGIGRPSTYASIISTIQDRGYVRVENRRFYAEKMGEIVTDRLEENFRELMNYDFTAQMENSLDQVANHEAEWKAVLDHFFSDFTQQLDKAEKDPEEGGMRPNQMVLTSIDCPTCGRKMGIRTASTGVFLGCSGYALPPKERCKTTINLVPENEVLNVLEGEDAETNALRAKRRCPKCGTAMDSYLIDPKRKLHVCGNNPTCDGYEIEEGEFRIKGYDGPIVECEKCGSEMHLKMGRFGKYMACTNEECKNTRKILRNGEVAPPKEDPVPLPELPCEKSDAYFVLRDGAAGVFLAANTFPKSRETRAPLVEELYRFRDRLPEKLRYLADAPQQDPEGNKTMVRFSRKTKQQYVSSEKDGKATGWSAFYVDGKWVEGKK
In short: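 Supercoiled pUC19 plasmid DNA was incubated with Top1 plus compound at 100, 50, 25 and 12.5 μM. Controls were DNA alone, DNA + Top1, and DNA + Top1 + CPT (100 μM). Products were resolved as gel lanes.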

[16] = tested on: HCT-116; assay: Antiproliferative activity against human HCT116 cells assessed as reduction in cell viability incubated for 72 hrs by CCK8 assay; assay type: functional, cell-based; settings: HCT-116, 72 h
[17] = molecular target: Protein mono-ADP-ribosyltransferase PARP12 (Homo sapiens) (UniProt Q9H0J9); assay: Inhibition of PARP12 (unknown origin) using biotin-NAD+, NAD+ and sIDNA as substrate at 5 uM incubated for 1 hr by ELISA relative to control
Protein mono-ADP-ribosyltransferase PARP12 (Homo sapiens), sequence (Q9H0J9 whole entry): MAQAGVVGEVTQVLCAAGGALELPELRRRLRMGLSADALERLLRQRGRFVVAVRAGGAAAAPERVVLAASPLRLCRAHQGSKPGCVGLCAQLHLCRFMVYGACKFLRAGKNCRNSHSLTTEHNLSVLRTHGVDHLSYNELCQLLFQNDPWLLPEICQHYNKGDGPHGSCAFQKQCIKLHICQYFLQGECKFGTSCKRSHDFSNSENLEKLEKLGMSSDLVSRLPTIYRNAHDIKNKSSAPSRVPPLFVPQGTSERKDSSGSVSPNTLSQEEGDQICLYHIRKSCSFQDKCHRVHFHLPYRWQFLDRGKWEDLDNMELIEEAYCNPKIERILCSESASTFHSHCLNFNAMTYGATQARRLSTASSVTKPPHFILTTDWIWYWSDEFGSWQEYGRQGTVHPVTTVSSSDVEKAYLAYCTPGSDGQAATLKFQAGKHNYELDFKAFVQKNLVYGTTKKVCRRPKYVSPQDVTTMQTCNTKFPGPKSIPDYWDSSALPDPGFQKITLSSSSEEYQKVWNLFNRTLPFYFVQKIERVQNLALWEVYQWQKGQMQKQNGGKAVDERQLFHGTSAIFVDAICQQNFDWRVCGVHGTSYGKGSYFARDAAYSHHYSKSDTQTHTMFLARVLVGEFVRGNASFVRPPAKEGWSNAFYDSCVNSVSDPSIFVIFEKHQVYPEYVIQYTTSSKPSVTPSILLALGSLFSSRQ

[18] = Antiproliferative activity against human SW579 cells assessed as reduction in cell viability incubated for 72 hrs by CCK8 assay; assay type: functional, cell-based; settings: SW579, 72 h
[19] = molecular target: Tyrosine-protein phosphatase non-receptor type 11 (Homo sapiens) (UniProt Q06124); assay: Inhibition of SHP2 (unknown origin) using DiFMUP as substrate at 5 uM incubated for 30 mins by fluorescence based analysis
Tyrosine-protein phosphatase non-receptor type 11 (Homo sapiens), sequence (Q06124 whole entry): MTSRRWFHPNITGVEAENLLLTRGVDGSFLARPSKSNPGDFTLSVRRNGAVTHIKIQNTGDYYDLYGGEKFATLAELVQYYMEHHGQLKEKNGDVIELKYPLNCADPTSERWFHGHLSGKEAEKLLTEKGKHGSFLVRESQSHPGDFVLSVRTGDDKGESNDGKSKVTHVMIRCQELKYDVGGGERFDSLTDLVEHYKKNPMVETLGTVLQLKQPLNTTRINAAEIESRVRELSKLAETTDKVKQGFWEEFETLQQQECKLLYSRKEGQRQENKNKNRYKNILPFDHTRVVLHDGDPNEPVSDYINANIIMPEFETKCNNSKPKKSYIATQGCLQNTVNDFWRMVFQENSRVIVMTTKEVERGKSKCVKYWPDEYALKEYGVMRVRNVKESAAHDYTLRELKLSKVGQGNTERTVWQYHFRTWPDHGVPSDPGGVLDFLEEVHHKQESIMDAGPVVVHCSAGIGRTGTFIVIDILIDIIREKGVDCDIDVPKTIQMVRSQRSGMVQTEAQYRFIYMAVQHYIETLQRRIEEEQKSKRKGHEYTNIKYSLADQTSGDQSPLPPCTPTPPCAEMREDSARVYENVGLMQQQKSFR

[20] = tested on: HCT-116; assay: Cell cycle arrest in human HCT116 cells assessed as accumulation in S phase at 36 nM incubated for 24 hrs by propidium iodide staining based flow cytometry (reference value: 42.31 %); assay type: functional

COc1ccc2c(c1)cc1n2CCN2C(=O)c3cc(F)ccc3N(C)C12 (stereo not given)
Activity [1]: 32.52% | inhibition [2]: < 20% | Activity [3]: 84.13% | Activity [4]: Non-Toxic | Activity [5]: 40.44% | IC50 [6]: > 200000 nM | inhibition [7]: < 20% | Activity [8]: 1.02% | inhibition [9]: < 20% | inhibition [10]: < 20% | Activity [11]: 52% | inhibition [12]: < 20% | IC50 [13]: 1000 nM | inhibition [14]: < 20% | Activity [15]: Active | IC50 [16]: 2 nM | inhibition [17]: < 20% | IC50 [18]: 6100 nM | inhibition [19]: < 20% | Activity [20]: 14.85%
